Compound activity as filed in PubChem.
NRP1-CendR mod = modulators of CendR peptide binding to NRP-1, primary screen, biochemical, fluorescence polarization, uHTS; Neuropilin-1 (Homo sapiens), O14786; FAM-RPARPAR peptide binding to NRP-1; inhibition, % at 25 µM; 360,000 compounds, 0.85% hits; AID 602438, 2012;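 active = inhibition or corrected inhibition above about 18%, plus a signal ratio from 0.5 to 1.5, limit read from the data, passing the limit was not always enough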
Target sequence (O14786 whole entry, looked up): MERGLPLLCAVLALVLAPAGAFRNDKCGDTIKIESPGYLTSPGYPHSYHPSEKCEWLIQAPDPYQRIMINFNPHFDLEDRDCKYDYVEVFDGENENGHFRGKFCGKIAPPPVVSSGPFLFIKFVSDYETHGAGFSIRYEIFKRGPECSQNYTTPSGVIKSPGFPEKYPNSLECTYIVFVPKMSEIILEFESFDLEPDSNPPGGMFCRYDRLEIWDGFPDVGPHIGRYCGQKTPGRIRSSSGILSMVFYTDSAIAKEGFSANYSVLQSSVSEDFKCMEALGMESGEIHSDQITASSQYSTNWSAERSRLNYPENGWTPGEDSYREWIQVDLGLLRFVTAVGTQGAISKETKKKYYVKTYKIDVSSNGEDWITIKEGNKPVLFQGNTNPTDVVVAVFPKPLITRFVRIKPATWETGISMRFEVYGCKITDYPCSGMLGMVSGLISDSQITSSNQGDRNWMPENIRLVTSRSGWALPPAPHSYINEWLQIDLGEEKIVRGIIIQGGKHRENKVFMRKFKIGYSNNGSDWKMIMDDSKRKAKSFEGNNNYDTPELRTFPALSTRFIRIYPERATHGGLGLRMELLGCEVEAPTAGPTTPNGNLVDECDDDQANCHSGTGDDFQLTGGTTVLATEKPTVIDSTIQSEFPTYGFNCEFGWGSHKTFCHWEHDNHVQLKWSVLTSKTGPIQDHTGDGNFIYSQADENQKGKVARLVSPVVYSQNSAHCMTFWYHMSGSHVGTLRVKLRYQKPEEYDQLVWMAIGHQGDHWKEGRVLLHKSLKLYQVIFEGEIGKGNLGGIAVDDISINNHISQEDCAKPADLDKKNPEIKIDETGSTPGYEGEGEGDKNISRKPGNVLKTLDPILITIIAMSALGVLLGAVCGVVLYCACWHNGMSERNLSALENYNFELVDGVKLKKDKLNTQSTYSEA
DAGLB inhibitor = DAGLB lipase inhibitors, primary screen, biochemical, fluorescence, HTS. inhibition, % at 5.17 µM. HEK293T DAGLB membrane lysate, EnzChek fluorogenic substrate. 340,000 compounds, 0.059% hits; in the data active = inhibition above about 34%;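 also: 0% = enzyme with vehicle and 100% = wells lacking enzyme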
MT1-MMP act inh = blockers of MT1-MMP proenzyme processing, primary screen, HT1080 RFP-PRO-GFP cells, GFP/RFP fluorescence; GFP/RFP ratio fluorescence, overnight; percent of plate control window, DMSO zero; AID 651647, 2012; GFP/RFP ratio change, % at 20 µM; 360,000 compounds, 0.061% hits;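 active = GFP/RFP ratio change of at least 30% with cell ATP level not reduced by more than half and red fluorescence within 50% of control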
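Read-out: GFP/RFP fluorescence ratio; Test system: RFP-PRO-GFP reporter HT1080 cells; Compound dosing: single-point 20 µM compound, 1% DMSO; Times: overnight compound exposure at 37 °C.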
Fh CTSL1 inh = Fasciola hepatica cathepsin L1 inhibitors, primary screen, counter-screen for PFM18AAP inhibitor project, biochemical, QFRET, fluorogenic peptide substrate | AID 1906, 2009 | inhibition, % at 5.96 µM | 300,000 compounds, 0.49% hits | recombinant F. hepatica cathepsin L1, Z-Leu-Arg-MCA fluorescence;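 active = inhibition above the mean of all tested compounds plus 3 SD, set per screening campaign, cut at about 17% in these data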;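 also: 0% = plate median of test compound wells and 100% = 1 µM Z-Phe-Ala-diazomethylketone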
UCH37 inh = inhibitors of human UCH37 deubiquitinase, primary screen, biochemical, Ub-AMC cleavage, fluorescence; purified proteasome/UCH37; inhibition, % (test concentration not listed); 330,000 compounds, 0.33% hits; AID 588478, 2011;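 active = mean inhibition over replicate wells above about 20%, limit read from the data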;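 also: 0% = compound-free wells with enzyme and 100% = wells lacking proteasome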
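Material: human UCH37 enzyme supplied as purified proteasome complex. Measure: % inhibition of Ub-AMC cleavage fluorescence. Medium: pH 7.4 Tris-HCl (50 mM) with ovalbumin, ATP-MgCl2, DTT. Times: 30 min preincubation with enzyme, 25 min cleavage at room temperature. Detection: AMC fluorescence intensity at 355/460 nm.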
An asterisk follows results filed as active; nt = no result given. Shown are actives, neighbours in structure and some others; about 1.5% of the full set was active somewhere.

SMILES	NRP1-CendR mod	DAGLB inhibitor	MT1-MMP act inh	Fh CTSL1 inh	UCH37 inh
CCCOc1ccc(-c2c(C(=O)NN=Cc3ccncc3)nnn2-c2nonc2N)cc1	nt	nt	nt	nt	2.9
Cc1ccc(-n2nnc3c(SCC(=O)NCc4ccco4)ncnc32)cc1	-22.8	-6.7	-0.3	1.0	1.7
CCC1CCCCN1C(=S)Nc1ccc(OC(F)F)cc1 (stereo not drawn)	26.7*	1.0	4.3	3.1	4.6
CSc1nc2ccsc2c(=O)n1-c1ccccc1	8.6	-0.3	-1.1	18.0*	0.9
O=C(O)CCNc1cc(N2CCN(C(=O)c3ccco3)CC2)c2noc3c2c1C(=O)c1ccccc1-3	-114.8	14.3	5.6	22.3*	nt
COc1ccc(CC(=O)NN=C(C)c2cccs2)cc1	nt	nt	nt	nt	0.3
O=C(CN1C(=O)NC2(CCCCCC2)C1=O)Nc1ccc(OC(F)(F)F)cc1	26.9*	0.7	9.4	nt	nt
COc1ccc(C(=O)/C=C2/C(=O)Nc3ccccc32)c(OC)c1	-15.9	2.2	-0.3	-5.4	5.9
NN=c1sc2ccccc2n1-c1ccccc1	nt	nt	nt	nt	3.7
CC(=NNS(=O)(=O)c1ccc(CC(C)C)cc1)c1ccncc1	nt	nt	nt	nt	1.2
CCCCn1nnnc1NCc1cccc(OC)c1OC	23.2*	-1.2	-3.2	-2.4	0.4
Cc1ccc(NC(=O)[C@H](CC(C)C)NC(=O)[C@@H]2Cc3ccccc3CN2)cc1	21.2*	-0.1	-0.6	4.3	3.4
N#C/C(=N/Nc1ccc([N+](=O)[O-])cc1)C(=N)N1CCCCC1	-20.6	22.7	17.8	nt	nt
COc1ccc(S(=O)(=O)N2CCCN(CC(=O)Nc3ccc(NC(C)=O)cc3)CC2)cc1	38.8*	3.0	-0.4	1.1	0.0
O=C(COC(=O)[C@H](Cc1ccccc1)N1C(=O)c2ccccc2C1=O)Nc1ccc2c(c1)OCO2	2.9	0.3	2.0	22.5*	5.0
Cc1ccc(S(=O)(=O)Oc2ccc(C=NNC(=O)c3cccnc3)cc2)cc1	nt	nt	nt	nt	1.5
O=C(Cc1cccc2ccccc12)NN=Cc1ccc(Sc2nc3ccccc3s2)o1	nt	nt	nt	nt	4.9
O=C(NCC(=O)N(c1ccccc1F)C(C(=O)NC1CCCC1)c1ccco1)c1ccco1 (stereo not drawn)	5.4	-0.7	1.3	-4.3	-0.9
CC(=NNC(=O)c1nn(C)cc1Br)c1cccc(NC(=O)c2ccncc2)c1	nt	nt	nt	nt	1.7
O=C(Nc1ccc2nc(-c3cccs3)[nH]c2c1)c1cccs1	-8.2	0.7	10.9	16.9*	-9.6
Cc1ccc(C)c(S(=O)(=O)N(C)c2ccc(OC(=O)C3CCN(C(=O)Nc4ccccc4)CC3)cc2)c1	25.2*	-4.9	4.3	nt	2.6
Cc1c(Cl)cccc1NC(=O)CCCn1cnc([N+](=O)[O-])n1	-0.8	-1.0	1.1	1.6	2.0
Cc1ccc(N2CCN(N=Cc3c(C)nn(-c4ccccc4)c3Cl)CC2)cc1	nt	nt	nt	nt	2.0
CCSc1ncc(C=NNc2ccccc2)n1C	nt	nt	nt	nt	1.8
O=C(CCl)NN1C(=O)NC(c2ccccc2)(c2ccccc2)C1=O	18.3	1.0	-0.6	79.5*	4.3
SMILES	NRP1-CendR mod	DAGLB inhibitor	MT1-MMP act inh	Fh CTSL1 inh	UCH37 inh
O=C(NC(=S)N1CCCC1)c1ccc(Cl)cc1	29.9*	-1.9	1.5	0.0	-1.8
COc1cc(CC(=O)O)ccc1OCc1ccccc1	26.0*	-10.5	-3.8	7.5	2.7
COc1ccc(-c2nn(-c3ccccc3)cc2/C=C2/SC(=S)N(CCC(=O)O)C2=O)cc1	-105.5	-0.5	nt	7.7	9.0
Cn1c(=O)c2cc(NC(=O)c3ccccc3Cl)c(=O)oc2n(C)c1=O	-30.6	-0.2	-4.6	27.0*	9.2
CCOC(=O)c1c(C)oc2c1c(C=NCCO)c(O)c1ccccc12	35.1*	1.4	-33.8	nt	11.3
Cc1cc(NC(=O)COC(=O)c2cc(S(=O)(=O)N(C)C)ccc2Cl)no1	28.8*	1.3	3.4	nt	1.1
Cc1cc(C(=O)COC(=O)Cn2c(C(F)(F)F)nc3ccccc32)c(C)n1Cc1ccco1	20.0*	-3.0	0.3	2.7	6.3
COc1ccc(CN(C)C(=O)CCNS(=O)(=O)c2ccccc2)c(OC)c1	28.6*	-0.3	6.7	nt	nt
